# Test results published in ChEMBL document CHEMBL5303300, “EUbOPEN Chemogenomics Library - Multiplex” (2023).
# “And” between values parts separate entries of the source, which are not always exact repeats. Identical values can stand only once.
# Tested on: HEK-293T
# Test: Multiplex assay against HEK293T
# Assay type: toxicity, cell-based
# Settings: human, number of replicates 2
# How it was run: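 On a CQ1 microscope at 37°C and 5% CO2, live cells were imaged after compound addition. They had been stained at seeding with Hoechst33342, BioTracker Green Microtubule Cytoskeleton Dye, MitoTracker Red and Annexin V Alexa Fluor 680. CellPathfinder machine-learning gating assigned cells to Hoechst high-intensity objects or normal cells, normal cells to healthy, pyknosed or fragmented nuclei, and pyknosed cells to mitotic or apoptotic. Tubulin, mitochondrial-mass and membrane-permeability phenotypes are per cents of healthy-nucleus cells.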
# [1] = 12 h, 1 µM, compound concentration 1 uM
# [2] = 12 h, 10 µM, compound concentration 10 uM
# [3] = 24 h, 1 µM, compound concentration 1 uM
# [4] = 24 h, 10 µM, compound concentration 10 uM
# [5] = 48 h, 1 µM, compound concentration 1 uM
# [6] = 48 h, 10 µM, compound concentration 10 uM
smiles,measurement,setting,value
CCN1C(=O)N(c2c(F)c(OC)cc(OC)c2F)Cc2cnc3[nH]c(CN4CCOCC4)cc3c21 [PEMIGATINIB],Population Apoptotic (%),[1],58% and 63%
same,Population Fragmented Nuclei (%),[1],3%
same,Population Healthy Nuclei (%),[1],82% and 83%
same,Population Hoechst High Intensity Objects (%),[1],7% and 9%
same,Population Membrane Permeable-Phenotype (%),[1],3% and 0%
same,Population Mitochondria Different-Phenotype (%),[1],15% and 20%
same,Population Mitotic Cells (%),[1],41% and 36%
same,Population Normal (%),[1],92% and 90%
same,Population Pyknosed Nuclei (%),[1],13%
same,Population Tubulin-Different-Phenotype (%),[1],51% and 60%
same,Total Cell Count,[1],617 and 677
same,Population Apoptotic (%),[2],64% and 53%
same,Population Fragmented Nuclei (%),[2],4% and 2%
same,Population Healthy Nuclei (%),[2],83% and 87%
same,Population Hoechst High Intensity Objects (%),[2],12% and 8%
same,Population Membrane Permeable-Phenotype (%),[2],2%
same,Population Mitochondria Different-Phenotype (%),[2],31% and 18%
same,Population Mitotic Cells (%),[2],35% and 46%
same,Population Normal (%),[2],87% and 91%
same,Population Pyknosed Nuclei (%),[2],11% and 9%
same,Population Tubulin-Different-Phenotype (%),[2],77% and 68%
same,Total Cell Count,[2],550 and 620
same,Population Apoptotic (%),[3],41% and 56%
same,Population Fragmented Nuclei (%),[3],8% and 7%
same,Population Healthy Nuclei (%),[3],82% and 83%
same,Population Hoechst High Intensity Objects (%),[3],7% and 8%
same,Population Membrane Permeable-Phenotype (%),[3],3% and 1%
same,Population Mitochondria Different-Phenotype (%),[3],7% and 5%
same,Population Mitotic Cells (%),[3],58% and 43%
same,Population Normal (%),[3],92% and 91%
same,Population Pyknosed Nuclei (%),[3],9%
same,Population Tubulin-Different-Phenotype (%),[3],29% and 30%
same,Total Cell Count,[3],1042 and 1171
same,Population Apoptotic (%),[4],52% and 58%
same,Population Fragmented Nuclei (%),[4],4% and 5%
same,Population Healthy Nuclei (%),[4],86% and 89%
same,Population Hoechst High Intensity Objects (%),[4],12% and 11%
same,Population Membrane Permeable-Phenotype (%),[4],1%
same,Population Mitochondria Different-Phenotype (%),[4],19% and 16%
same,Population Mitotic Cells (%),[4],47% and 41%
same,Population Normal (%),[4],87% and 88%
same,Population Pyknosed Nuclei (%),[4],8% and 4%
same,Population Tubulin-Different-Phenotype (%),[4],71% and 61%
same,Total Cell Count,[4],678 and 726
same,Population Apoptotic (%),[5],17%
same,Population Fragmented Nuclei (%),[5],14% and 12%
same,Population Healthy Nuclei (%),[5],83% and 84%
same,Population Hoechst High Intensity Objects (%),[5],7% and 9%
same,Population Membrane Permeable-Phenotype (%),[5],6% and 2%
same,Population Mitochondria Different-Phenotype (%),[5],0%
same,Population Mitotic Cells (%),[5],82%
same,Population Normal (%),[5],92% and 90%
same,Population Pyknosed Nuclei (%),[5],2% and 3%
same,Population Tubulin-Different-Phenotype (%),[5],10% and 18%
same,Total Cell Count,[5],2805 and 2683
same,Population Apoptotic (%),[6],33% and 24%
same,Population Fragmented Nuclei (%),[6],9% and 10%
same,Population Healthy Nuclei (%),[6],87% and 86%
same,Population Hoechst High Intensity Objects (%),[6],13% and 12%
same,Population Membrane Permeable-Phenotype (%),[6],3% and 4%
same,Population Mitochondria Different-Phenotype (%),[6],2% and 4%
same,Population Mitotic Cells (%),[6],66% and 75%
same,Population Normal (%),[6],86% and 87%
same,Population Pyknosed Nuclei (%),[6],3%
same,Population Tubulin-Different-Phenotype (%),[6],55%
same,Total Cell Count,[6],1120 and 944
CNc1ncc2cc(-c3ccc(-c4cccc(C)n4)cc3Cl)c(=O)n(C[C@H]3OC[C@H](N)CO3)c2n1,Population Apoptotic (%),[1],57% and 63%
same,Population Fragmented Nuclei (%),[1],2%
same,Population Healthy Nuclei (%),[1],85% and 82%
same,Population Hoechst High Intensity Objects (%),[1],5% and 6%
same,Population Membrane Permeable-Phenotype (%),[1],7% and 3%
same,Population Mitochondria Different-Phenotype (%),[1],8% and 9%
same,Population Mitotic Cells (%),[1],42% and 36%
same,Population Normal (%),[1],94% and 93%
same,Population Pyknosed Nuclei (%),[1],11% and 15%
same,Population Tubulin-Different-Phenotype (%),[1],28% and 30%
same,Total Cell Count,[1],581 and 605
same,Population Apoptotic (%),[2],36% and 26%
same,Population Fragmented Nuclei (%),[2],6% and 8%
same,Population Healthy Nuclei (%),[2],79% and 76%
same,Population Hoechst High Intensity Objects (%),[2],30%
same,Population Membrane Permeable-Phenotype (%),[2],25% and 20%
same,Population Mitochondria Different-Phenotype (%),[2],7% and 6%
same,Population Mitotic Cells (%),[2],63% and 73%
same,Population Normal (%),[2],69%
same,Population Pyknosed Nuclei (%),[2],13% and 15%
same,Population Tubulin-Different-Phenotype (%),[2],57% and 65%
same,Total Cell Count,[2],885 and 788
same,Population Apoptotic (%),[3],51% and 54%
same,Population Fragmented Nuclei (%),[3],3%
same,Population Healthy Nuclei (%),[3],88% and 85%
same,Population Hoechst High Intensity Objects (%),[3],3% and 5%
same,Population Membrane Permeable-Phenotype (%),[3],2% and 3%
same,Population Mitochondria Different-Phenotype (%),[3],2% and 5%
same,Population Mitotic Cells (%),[3],48% and 45%
same,Population Normal (%),[3],96% and 94%
same,Population Pyknosed Nuclei (%),[3],8% and 11%
same,Population Tubulin-Different-Phenotype (%),[3],11% and 16%
same,Total Cell Count,[3],923 and 803
same,Population Apoptotic (%),[4],20%
same,Population Fragmented Nuclei (%),[4],6% and 8%
same,Population Healthy Nuclei (%),[4],68% and 69%
same,Population Hoechst High Intensity Objects (%),[4],31% and 34%
same,Population Membrane Permeable-Phenotype (%),[4],18% and 11%
same,Population Mitochondria Different-Phenotype (%),[4],4% and 3%
same,Population Mitotic Cells (%),[4],79%
same,Population Normal (%),[4],68% and 65%
same,Population Pyknosed Nuclei (%),[4],25% and 22%
same,Population Tubulin-Different-Phenotype (%),[4],52% and 46%
same,Total Cell Count,[4],1101 and 1092
same,Population Apoptotic (%),[5],20% and 34%
same,Population Fragmented Nuclei (%),[5],9% and 6%
same,Population Healthy Nuclei (%),[5],85% and 88%
same,Population Hoechst High Intensity Objects (%),[5],6% and 5%
same,Population Membrane Permeable-Phenotype (%),[5],3% and 2%
same,Population Mitochondria Different-Phenotype (%),[5],0% and 2%
same,Population Mitotic Cells (%),[5],80% and 65%
same,Population Normal (%),[5],93% and 94%
same,Population Pyknosed Nuclei (%),[5],4%
same,Population Tubulin-Different-Phenotype (%),[5],7% and 9%
same,Total Cell Count,[5],1888 and 1385
same,Population Apoptotic (%),[6],13% and 10%
same,Population Fragmented Nuclei (%),[6],4% and 6%
same,Population Healthy Nuclei (%),[6],68% and 70%
same,Population Hoechst High Intensity Objects (%),[6],28% and 30%
same,Population Membrane Permeable-Phenotype (%),[6],11% and 4%
same,Population Mitochondria Different-Phenotype (%),[6],2% and 1%
same,Population Mitotic Cells (%),[6],86% and 89%
same,Population Normal (%),[6],71% and 69%
same,Population Pyknosed Nuclei (%),[6],26% and 22%
same,Population Tubulin-Different-Phenotype (%),[6],26% and 21%
same,Total Cell Count,[6],1638 and 1597
